Results on one compound are retold here after ChEMBL document CHEMBL1154279, “Cytotoxic compounds from the stems of Cinnamomum tenuifolium” (J Nat Prod, 2009).

The term IC50 denotes the point on the concentration scale where inhibition reaches its midpoint. The low end stands for inhibition by little substance, the high end for a need for much substance.

The structures appear in SMILES notation.

In one assay the test system is DU-145. Description: Cytotoxicity against human DU145 cells after 72 hrs by XTT assay. The assay is classed as functional, cell-based. The following applies: DU-145, 24 h, in the assay text read “after 24 hrs” for “after 72 hrs”.
The test system of another assay is LNCaP. Briefly: Cytotoxicity against human LNCAP cells after 72 hrs by XTT assay. The following applies: 24 h, in the assay text read “after 24 hrs” for “after 72 hrs”. The class given is functional, cell-based. The gist of the method:
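Prostate cancer cells in RPMI-1640 with 10% FBS, 37 °C, 5% CO2, grown to 70–80% confluence and treated at 0.1–100 µM for 24, 48 and 72 h. XTT labeling for 4 h at 37 °C, absorbance 450 nm (reference 650 nm) against control wells. IC50 derived from the mean of eight wells; taxol and cisplatin served as positive controls.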

Take `C=C1OC(=O)/C(=C\CCCCCCCCCCCCCCCCCCCCCCCCCC)[C@@H]1O` [TENUIFOLIDE A]: the results for the half-maximal inhibitory concentration (IC50) in the assay with DU-145 and in the assay on LNCaP were 211 µM and 450 µM, respectively.
